Measurements: ChEMBL document CHEMBL1130040, “Synthesis and structure-activity relationships of a new model of arylpiperazines. 2. Three-dimensional quantitative structure-activity relationships of hydantoin-phenylpiperazine derivatives with affinity for 5-HT1A and alpha 1 receptors. A comparison of CoMFA models” (J Med Chem, 1997)

How the values were obtained:
[1] = molecular target: T1, 5-hydroxytryptamine receptor 1A (Rattus norvegicus, UniProt P19327); assay: Tested in vitro for binding affinity by measuring its ability to inhibit [3H]8-OH-DPAT binding at 5-hydroxytryptamine 1A receptor in rat cerebral cortex membranes.; assay type: cell membranes
T1 sequence (P19327 whole entry): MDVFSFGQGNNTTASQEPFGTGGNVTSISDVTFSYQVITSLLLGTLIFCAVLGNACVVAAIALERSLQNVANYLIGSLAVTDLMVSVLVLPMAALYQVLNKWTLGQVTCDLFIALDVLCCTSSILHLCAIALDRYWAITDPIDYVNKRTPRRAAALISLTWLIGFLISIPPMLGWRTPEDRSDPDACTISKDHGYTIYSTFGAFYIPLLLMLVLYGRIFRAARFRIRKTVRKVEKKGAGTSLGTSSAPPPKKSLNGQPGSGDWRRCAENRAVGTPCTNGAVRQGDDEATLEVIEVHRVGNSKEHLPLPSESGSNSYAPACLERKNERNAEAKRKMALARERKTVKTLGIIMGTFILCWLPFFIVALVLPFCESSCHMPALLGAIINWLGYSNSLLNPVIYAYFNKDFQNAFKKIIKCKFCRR
Summary of the method: (§1)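 Rat cortex homogenized in ice-cold 50 mM Tris-HCl (pH 7.7), spun at 28000g, washed twice, preincubated 37 °C 10 min, resuspended in Tris/5 mM MgSO4/0.5 mM EDTA (pH 7.4). About 1 mg protein incubated 15 min at 37 °C with 0.6 nM [3H]-8-OH-DPAT and competitor, in buffer with 10 nM clonidine and 30 nM prazosin. Nonspecific binding: 10 μM 5-HT. Prescreen at 10^-6 M; curves run if displacement ≥55%.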

[2] = molecular target: T2, Adrenergic receptor alpha-1 (Rattus norvegicus, UniProt P15823+P23944+P43140); assay: Tested in vitro for binding affinity by measuring its ability to inhibit [3H]prazosin binding at alpha-1 adrenergic receptor in rat cerebral cortex membranes.; assay type: cell membranes
T2 sequence (P15823 whole entry): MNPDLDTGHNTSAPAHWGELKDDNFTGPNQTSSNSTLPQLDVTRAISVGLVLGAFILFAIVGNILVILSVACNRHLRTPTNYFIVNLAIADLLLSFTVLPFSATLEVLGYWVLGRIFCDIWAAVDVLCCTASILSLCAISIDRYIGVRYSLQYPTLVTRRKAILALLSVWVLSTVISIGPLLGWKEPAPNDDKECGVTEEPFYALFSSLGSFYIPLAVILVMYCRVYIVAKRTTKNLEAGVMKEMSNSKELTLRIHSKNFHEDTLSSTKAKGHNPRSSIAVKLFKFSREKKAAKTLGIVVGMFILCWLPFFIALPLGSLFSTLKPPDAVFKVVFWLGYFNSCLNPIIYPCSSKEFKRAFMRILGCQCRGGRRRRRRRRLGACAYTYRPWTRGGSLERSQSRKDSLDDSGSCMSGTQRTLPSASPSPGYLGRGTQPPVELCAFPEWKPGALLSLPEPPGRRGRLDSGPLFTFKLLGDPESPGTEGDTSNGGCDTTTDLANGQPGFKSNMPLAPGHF
T2 sequence (P23944 whole entry): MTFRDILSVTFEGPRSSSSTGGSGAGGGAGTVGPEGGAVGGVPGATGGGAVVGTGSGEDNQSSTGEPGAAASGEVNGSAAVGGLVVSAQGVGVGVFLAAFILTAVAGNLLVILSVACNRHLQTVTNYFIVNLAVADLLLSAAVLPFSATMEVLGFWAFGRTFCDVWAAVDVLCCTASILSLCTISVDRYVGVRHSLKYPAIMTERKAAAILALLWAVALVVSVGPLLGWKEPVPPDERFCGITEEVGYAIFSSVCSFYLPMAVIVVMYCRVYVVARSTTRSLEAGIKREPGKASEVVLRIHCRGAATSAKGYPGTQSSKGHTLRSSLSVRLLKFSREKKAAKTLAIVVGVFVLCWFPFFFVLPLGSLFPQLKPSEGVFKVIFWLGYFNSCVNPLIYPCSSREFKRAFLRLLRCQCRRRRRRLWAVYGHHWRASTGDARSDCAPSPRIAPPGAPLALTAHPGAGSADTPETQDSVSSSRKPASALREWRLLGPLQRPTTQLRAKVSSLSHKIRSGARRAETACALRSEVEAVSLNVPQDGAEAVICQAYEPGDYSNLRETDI
T2 sequence (P43140 whole entry): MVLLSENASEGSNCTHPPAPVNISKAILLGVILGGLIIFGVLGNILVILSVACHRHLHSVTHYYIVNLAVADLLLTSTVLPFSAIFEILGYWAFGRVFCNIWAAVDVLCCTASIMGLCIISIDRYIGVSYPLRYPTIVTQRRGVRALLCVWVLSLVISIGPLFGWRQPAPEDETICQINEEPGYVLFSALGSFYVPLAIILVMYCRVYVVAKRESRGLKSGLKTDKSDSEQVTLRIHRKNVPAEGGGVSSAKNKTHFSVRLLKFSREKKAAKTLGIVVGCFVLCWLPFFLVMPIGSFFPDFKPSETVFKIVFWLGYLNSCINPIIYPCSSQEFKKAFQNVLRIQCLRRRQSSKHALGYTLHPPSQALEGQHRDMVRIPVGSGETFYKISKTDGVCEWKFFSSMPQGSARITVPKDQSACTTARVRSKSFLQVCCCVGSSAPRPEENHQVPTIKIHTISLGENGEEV
Summary of the method: (§2)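 Rat cerebral cortex homogenized in ice-cold 50 mM Tris-HCl/10 mM MgCl2 (pH 7.7), centrifuged at 30000g, washed twice. About 250 μg membrane protein incubated at 25 °C for 30 min with 0.2 nM [3H]prazosin plus several competitor concentrations. Compounds first screened at 10^-6 M; dose-response curves done where displacement reached ≥55%.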

[3] = molecular target: T2, Adrenergic receptor alpha-1; assay: In vitro binding affinity against alpha-1 adrenergic receptor of rat cerebral cortex using [3H]prazosin as radioligand.; assay type: tissue-based; summary of the method: as §2
[4] = molecular target: T1, 5-hydroxytryptamine receptor 1A; assay: In vitro binding affinity against 5-hydroxytryptamine 1A receptor of rat cerebral cortex using [3H]8-OH-DPAT as radioligand.; assay type: tissue-based; summary of the method: as §1

| SMILES | Ki [1] | Ki [2] | Ki [3] | further results |
| --- | --- | --- | --- | --- |
| O=C1C2CCCCN2C(=O)N1CCCN1CCN(c2ccc([N+](=O)[O-])cc2)CC1 (stereo not drawn) | 30.6 µM | 6.652 µM |  |  |
| O=C1C2CCCCN2C(=O)N1CCN1CCN(c2ccc([N+](=O)[O-])cc2)CC1 (stereo not drawn) | 93.6 µM | 199 µM |  |  |
| O=C1C2CCCCN2C(=O)N1CCN1CCN(c2ccccc2)CC1 (stereo not drawn) | 1.35 µM |  |  |  |
| Nc1ccc(N2CCN(CCCCN3C(=O)C4CCCN4C3=O)CC2)cc1 (stereo not drawn) | > 10 µM |  |  |  |
| CC(C)C(=O)Nc1cccc(N2CCN(CCCCN3C(=O)C4CCCN4C3=O)CC2)c1.Cl (stereo not drawn) | 0.102 µM | > 10 µM |  |  |
| O=C1C2CCCN2C(=O)N1CCN1CCN(c2ccc(F)cc2)CC1 (stereo not drawn) | 23.9 µM |  |  |  |
| O=C1C2CCCCN2C(=O)N1CN1CCN(c2ccccc2)CC1 (stereo not drawn) |  |  | 2.075 µM |  |
| O=C1C2CCCN2C(=O)N1CCCCN1CCN(c2ccc([N+](=O)[O-])cc2)CC1 (stereo not drawn) | 23.9 µM |  |  |  |
| COc1ccccc1N1CCN(CN2C(=O)C3CCCCN3C2=O)CC1 (stereo not drawn) |  |  |  | Ki [4]: 0.0311 µM |
| O=C1C2CCCN2C(=O)N1CCCN1CCN(c2ccc(F)cc2)CC1 (stereo not drawn) | 1.18 µM |  |  |  |
| O=C1C2CCCN2C(=O)N1CCCN1CCN(c2ccc([N+](=O)[O-])cc2)CC1 (stereo not drawn) |  | 7.533 µM |  |  |
| O=C1C2CCCN2C(=O)N1CCN1CCN(c2ccc([N+](=O)[O-])cc2)CC1 (stereo not drawn) | 501 µM | 260 µM |  |  |
| O=C1C2CCCCN2C(=O)N1CCN1CCN(c2ccc(F)cc2)CC1 (stereo not drawn) | 19.3 µM |  |  |  |
| O=C1C2CCCCN2C(=O)N1CN1CCN(c2ccc([N+](=O)[O-])cc2)CC1 (stereo not drawn) |  |  | 260 µM | Ki [4]: 5.97 µM |

Now from value to compound, other results behind:

| Ki [1] | Ki [2] | Ki [3] | SMILES | further results |
| --- | --- | --- | --- | --- |
| 7.55 µM |  |  | O=C1C2CCCN2C(=O)N1CCN1CCN(c2ccccc2)CC1 (stereo not drawn) |  |
|  |  | 2.588 µM | O=C1C2CCCN2C(=O)N1CN1CCN(c2ccccc2)CC1 (stereo not drawn) |  |
|  | 3.935 µM |  | O=C1C2CCCN2C(=O)N1CCN1CCN(c2cccc(C(F)(F)F)c2)CC1 (stereo not drawn) |  |
|  |  | 3.296 µM | O=C1C2CCCCN2C(=O)N1CN1CCN(c2cccc(C(F)(F)F)c2)CC1 (stereo not drawn) |  |
|  | 4.325 µM |  | O=C1C2CCCCN2C(=O)N1CCN1CCN(c2cccc(C(F)(F)F)c2)CC1 (stereo not drawn) |  |
|  |  | 260 µM | O=C1C2CCCN2C(=O)N1CN1CCN(c2ccc([N+](=O)[O-])cc2)CC1 (stereo not drawn) | Ki [4]: 6.1 µM |
|  |  | 3.296 µM | O=C1C2CCCN2C(=O)N1CN1CCN(c2cccc(C(F)(F)F)c2)CC1 (stereo not drawn) |  |
|  |  | 1.193 µM | O=C1C2CCCN2C(=O)N1CN1CCN(c2ccc(F)cc2)CC1 (stereo not drawn) |  |
